Results reported in ChEMBL document CHEMBL4665815, “Di-bromo-Based Small-Molecule Inhibitors of the PD-1/PD-L1 Immune Checkpoint” (J Med Chem, 2020).
pEC50, pIC50: −log10 of the molar value. The source made the active and inactive calls. The calls are words filed in the database; no cut-off is given here.

Experiments:
[1] = target: T1, Programmed cell death protein 1/Programmed cell death 1 ligand 1 (Homo sapiens, UniProt Q15116+Q9NZQ7); assay: Inhibition of hPD-1/hPD-L1 immune checkpoint using PD-L1 expressing human aAPCs and PD-1 expressing human Jurkat cells assessed as activation of effector Jurkat T cells at 0.01 to 100 uM incubated for 6 hrs by luciferase reporter gene based immune checkpoint blockade cell-based assay; conditions: dose microM 0.01-100, time 6.0 hrs
Method in brief: (§1)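 CHO-K1 aAPCs expressing hPD-L1 and a TCR ligand were seeded at 10 000/well 17 h ahead. Compounds were serially diluted 2.5-fold in DMSO, then 1000-fold into RPMI with 1% FBS (0.1% DMSO final). Jurkat hPD-1 NFAT-RE luciferase effector cells were added at 20 000/well for 6 h. Bio-Glo luminescence was read as fold induction over DMSO controls. EC50 came from Hill fits with the durvalumab maximum as the ceiling. Mean ± SEM, 4–7 experiments.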

[2] = target: Programmed cell death 1 ligand 1 (Mus musculus) (UniProt Q9EP73); assay: Binding affinity to mouse PD1-L1 (19-134 residues) expressed in Escherichia coli BL21 (DE3) incubated for 1 hr by MST analysis
[3] = Binding affinity to human PD1 (34-150 residues) extracellular domain C93S mutant expressed in Escherichia coli BL21 (DE3) incubated for 2 hrs by TR-FRET assay
[4] = target: Programmed cell death protein 1/Programmed cell death 1 ligand 1 (Homo sapiens, UniProt Q9NZQ7); assay: (§2) Inhibition of hPD-1/hPD-L1 immune checkpoint using PD-L1 expressing human aAPCs and PD-1 expressing human Jurkat cells assessed as activation of effector Jurkat T cells incubated for 6 hrs by luciferase reporter gene based immune checkpoint blockade cell-based assay; method in brief: as §1
[5] = target: T1, Programmed cell death protein 1/Programmed cell death 1 ligand 1; assay: as §2; method in brief: as §1
Jurkat [6] = assay: Toxicity in human Jurkat cells assessed as reduction in cell viability at 40 uM incubated for 24 hrs relative to control; format: cell-based
Homo sapiens [7] = species: Homo sapiens; assay: Binding affinity to 15N labelled human PD1 N66A mutant assessed as induction of dissociation of PD-1 N66A mutant/PDL1 complex by w-AIDA-NMR 1D assay
Homo sapiens [8] = species: Homo sapiens; assay: Binding affinity to 15N labelled human PD1 N66A mutant assessed as induction of dissociation of PD-1 N66A mutant/PDL1 complex by w-AIDA-NMR 2D assay
Method in brief: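 Uniformly 15N-labelled hPD-1 N66A mutant, expressed in bacteria grown at 28 °C in M9 medium with 15NH4Cl as the sole nitrogen source and induced with 1 mM IPTG. Protein was refolded from inclusion bodies and purified by size-exclusion chromatography in 25 mM sodium phosphate pH 6.4, 100 mM NaCl. 1H–15N signals were followed by SOFAST HMQC.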

[9] = target: Programmed cell death 1 ligand 1 (Homo sapiens) (UniProt Q9NZQ7); assay: Binding affinity to human PD-L1 (18 to 134 residues) assessed as induction of protein dimerization by 1H NMR method
[10] = Solubility in water; format: physicochemical; conditions: buffer
[11] = Solubility in DMSO; format: physicochemical
[12] = target: T1, Programmed cell death protein 1/Programmed cell death 1 ligand 1; assay: Inhibition of PD-1/PD-L1 immune checkpoint using PD-L1 expressing human aAPCs and PD-1 expressing human PBMC assessed as increase in PD-1 receptor expression on surface of CD8+ T cells incubated for 48 hrs by flow cytometry
Method in brief: (§3)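 PBMCs from healthy donors were isolated by density-gradient centrifugation. They were added at 400 000 cells/well onto preseeded CHO-K1 hPD-L1 aAPCs and cultured 48 h with compound, DMSO or atezolizumab (5 μg/mL). Cells were detached and stained 20 min at room temperature for CD69, CD4, CD8 and PD-1, then analysed by flow cytometry. Values are mean ± SD of three independent experiments with different donors; Student's t test.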

[13] = Binding affinity to Fc-tagged human PD-1 assessed as induction of dissociation of PD-1 N66A mutant/His-and Fc-tagged human PD-L1complex pre-incubated for 30 mins with PDL1 and measured after 1 hr by competitive ELISA
PBMC = assay: Effect on CD69 expression in human PBMC; format: functional; method in brief: as §3
Jurkat [14] = assay: Toxicity in human Jurkat cells at >100 uM incubated for 24 hrs; format: cell-based
[15] = target: T1, Programmed cell death protein 1/Programmed cell death 1 ligand 1; assay: Inhibition of PD-1/PD-L1 immune checkpoint using PD-L1 expressing human aAPCs and PD-1 expressing human PBMC assessed as increase in PD-1 receptor expression on surface of CD4+ T cells incubated for 48 hrs by flow cytometry; method in brief: as §3
[16] = target: T1, Programmed cell death protein 1/Programmed cell death 1 ligand 1; assay: Inhibition of hPD-1/hPD-L1 immune checkpoint using PD-L1 expressing human aAPCs and PD-1 expressing human Jurkat cells assessed as activation of effector Jurkat T cells at 50 uM incubated for 6 hrs by luciferase reporter gene based immune checkpoint blockade cell-based assay relative to control; method in brief: as §1

Chain of Programmed cell death 1 ligand 1 (Mus musculus) (Q9EP73 whole entry, the tested form may be a part): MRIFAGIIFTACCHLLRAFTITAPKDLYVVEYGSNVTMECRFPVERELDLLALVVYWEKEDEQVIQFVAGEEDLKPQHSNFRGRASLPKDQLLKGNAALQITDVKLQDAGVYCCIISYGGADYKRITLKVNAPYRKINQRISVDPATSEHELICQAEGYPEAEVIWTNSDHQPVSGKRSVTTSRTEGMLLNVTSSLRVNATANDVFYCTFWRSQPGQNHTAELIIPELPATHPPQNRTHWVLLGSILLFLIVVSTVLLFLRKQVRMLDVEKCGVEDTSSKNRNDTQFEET
Chain of Programmed cell death protein 1/Programmed cell death 1 ligand 1 (Homo sapiens, UniProt Q9NZQ7) (Q15116 whole entry): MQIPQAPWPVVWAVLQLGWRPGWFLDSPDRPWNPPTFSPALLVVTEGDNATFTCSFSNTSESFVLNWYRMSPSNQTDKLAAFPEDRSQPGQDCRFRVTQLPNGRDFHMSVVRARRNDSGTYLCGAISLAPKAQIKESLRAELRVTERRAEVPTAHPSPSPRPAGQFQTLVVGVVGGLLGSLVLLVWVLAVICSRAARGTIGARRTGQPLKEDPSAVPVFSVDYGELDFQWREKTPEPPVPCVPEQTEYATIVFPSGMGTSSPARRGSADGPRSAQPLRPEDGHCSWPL
Chain of Programmed cell death protein 1/Programmed cell death 1 ligand 1 (Homo sapiens, UniProt Q9NZQ7) (Q9NZQ7 whole entry): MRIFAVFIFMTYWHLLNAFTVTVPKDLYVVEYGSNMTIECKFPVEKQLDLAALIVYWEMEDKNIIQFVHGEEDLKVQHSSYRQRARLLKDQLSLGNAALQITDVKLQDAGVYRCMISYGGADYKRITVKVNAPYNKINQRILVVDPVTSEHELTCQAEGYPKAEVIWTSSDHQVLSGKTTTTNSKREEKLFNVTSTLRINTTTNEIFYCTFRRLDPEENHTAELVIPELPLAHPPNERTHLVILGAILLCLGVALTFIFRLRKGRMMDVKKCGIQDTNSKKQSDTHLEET
T1 sequence (Q15116 whole entry): as the sequence (Q15116 whole entry) above
T1 sequence (Q9NZQ7 whole entry): as the sequence (Q9NZQ7 whole entry) above
Chain of Programmed cell death 1 ligand 1 (Homo sapiens) (Q9NZQ7 whole entry, the tested form may be a part): as the sequence (Q9NZQ7 whole entry) above

Row | Structure (SMILES) | pIC50 [3] | further results
1 | Cc1c(COc2ccc(CN3CCCC[C@H]3C(=O)O)cc2)cccc1-c1ccccc1 | – | Activity [1]: Active; Activity [2]: inactive
2 | O=S1(=O)CCN(Cc2cccc(OCc3cccc(-c4cccc(F)c4)c3Br)c2)CC1 | 4.65 | –
3 | O=C(O)[C@@H]1CCCCN1Cc1ccc(OCc2cccc(-c3cccc(F)c3)c2Br)c(Br)c1 | 7.19 | –
4 | O=C(O)[C@@H]1CCCCN1Cc1ccc(OCc2cccc(-c3ccc4c(c3)OCCO4)c2Br)c(Br)c1 | 6.40 | Activity [1]: Active; pEC50 [4]: < 4.40
5 | Fc1cccc(-c2cccc(CBr)c2Br)c1 | 4.00 | –
6 | O=Cc1ccc(OCc2cccc(-c3ccccc3)c2Br)cc1 | 4.30 | –
7 | OCc1cccc(-c2ccc3c(c2)OCCO3)c1F | 4.26 | –
8 | Cc1cc(C=O)ccc1OCc1cccc(-c2ccccc2)c1Br | 4.30 | –
9 | N#Cc1cc(COc2cc(OCc3cccc(-c4ccccc4)c3Br)c(Cl)cc2C=O)ccn1 | 4.53 | Activity [1]: Active; pEC50 [5]: < 4.40
10 | Cc1c(COc2cc(OCc3cccc(C#N)c3)c(CN3C[C@H](O)C[C@@H]3C(=O)O)cc2Cl)cccc1-c1ccc2c(c1)OCCO2 | – | Activity (Jurkat [6]): 50%; Activity [2]: inactive
11 | O=C(O)[C@@H]1C[C@H](O)CN1Cc1ccc(OCc2cccc(-c3ccccc3)c2-c2ccccc2)c(Br)c1 | 4.53 | –
12 | COc1cc(C=O)ccc1OCc1cccc(-c2ccccc2)c1Br | < 4.00 | –
13 | CC(=O)NCCNCc1ccc(OCc2cccc(-c3ccc4c(c3)OCCO4)c2F)c(Br)c1 | 7.64 | –
14 | N#Cc1cc(COc2cc(OCc3cccc(-c4ccccc4)c3-c3ccccc3)c(Cl)cc2C=O)ccn1 | 4.62 | Activity [1]: Active; pEC50 [5]: < 4.40
15 | O=Cc1ccc(OCc2cccc(-c3ccc4c(c3)OCCO4)c2Br)c(Br)c1 | 4.45 | –
16 | O=Cc1cc(Cl)c(OCc2cccc(-c3ccccc3)c2-c2ccccc2)cc1O | < 4.00 | –
17 | O=Cc1ccc(OCc2cccc(-c3ccc4c(c3)OCCO4)c2F)c(Br)c1 | < 4.00 | –
18 | OCc1cccc(-c2ccccc2)c1-c1ccccc1 | < 4.00 | –

Row | Structure (SMILES) | pIC50 [3] | further results
19 | O=Cc1ccc(OCc2cccc(-c3ccccc3)c2Br)c(Br)c1 | 4.30 | –
20 | O=Cc1ccc(OCc2cccc(-c3cccc(F)c3)c2Br)c(Br)c1 | 4.26 | –
21 | N#Cc1ccc(-c2cccc(CBr)c2Br)cc1 | 4.18 | –
22 | OCc1cccc(-c2ccccc2)c1F | 4.25 | Activity (Homo sapiens [7]): Active; Activity (Homo sapiens [8]): Active
23 | COC(=O)c1ccc(OCc2cccc(-c3ccccc3)c2Br)c(Br)c1 | 4.54 | –
24 | BrCc1cccc(-c2ccccc2)c1Br | 4.29 | Activity (Homo sapiens [7]): Active; Activity (Homo sapiens [8]): Active
25 | CC(=O)NCCNCc1ccc(OCc2cccc(-c3cccc(F)c3)c2Br)c(Br)c1 | 6.97 | –
26 | O=Cc1cc(Cl)c(OCc2cccc(-c3ccccc3)c2Br)cc1O | < 4.00 | –
27 | CC(=O)NCCNCc1ccc(OCc2cccc(-c3ccc(C#N)cc3)c2Br)c(Br)c1 | 5.29 | –
28 | OCc1cccc(OCc2cccc(-c3cccc(F)c3)c2Br)c1 | < 4.00 | –
29 | N#Cc1cccc(COc2cc(OCc3cccc(-c4ccccc4)c3Br)c(Cl)cc2C=O)c1 | 6.26 | Activity [1]: Active; pEC50 [5]: < 4.40
30 | N#Cc1cc(COc2cc(OCc3cccc(-c4ccccc4)c3Br)c(Cl)cc2CN2C[C@@H](O)C[C@H]2C(=O)O)ccn1 | 8.41 | Activity [9]: Active; solubility [10]: Insoluble; Activity [1]: Active; solubility [11]: Insoluble; pEC50 [4]: 4.91
31 | O=C(O)[C@@H]1CCCCN1Cc1ccc(OCc2cccc(-c3ccccc3)c2Br)cc1 | 7.82 | inhibition [12]: Active; pIC50 [13]: 8.83; Activity [9]: Active; Activity (PBMC): inactive; Activity [1]: Active; Activity (Jurkat [14]): Non-Toxic; Activity [2]: inactive; pEC50 [4]: 5.18; inhibition [15]: Active; fold change (FC) [16]: 2.1
32 | N#Cc1ccc(-c2cccc(COc3ccc(C=O)cc3Br)c2Br)cc1 | < 4.00 | –
33 | BrCc1cccc(-c2ccc3c(c2)OCCO3)c1Br | 4.19 | –
34 | O=Cc1ccc(OCc2cccc(-c3ccccc3)c2-c2ccccc2)c(Br)c1 | < 4.00 | –
35 | O=S1(=O)CCN(Cc2ccc(OCc3cccc(-c4cccc(F)c4)c3Br)c(Br)c2)CC1 | 5.37 | –
